# Tested on: MS2 coat protein
# Assay: apparent Kd, MS2 coat protein; higher = weaker binding; RNA-MaP array; FMN 200 µM where present
# Summary of the method: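 Stalled E. coli RNA polymerase produced the designs on Illumina sequencing-chip clusters. SNAP-549-labelled MS2 coat protein was added from 0.7 or 1.5 nM, doubling to 3 µM, without and then with constant ligand, in 100 mM Tris-HCl pH 7.5, 80 mM KCl, 4 mM MgCl2, BSA, DTT, yeast tRNA and Tween-20. The apparent Kd is the median of filtered per-cluster fits of green signal normalised to red-channel RNA signal and control-cluster median Fmax.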
# [1] = designed as: OFF switch for flavin mononucleotide, no ligand
# [2] = ligand present: flavin mononucleotide, designed as: OFF switch for flavin mononucleotide
# [3] = designed as: ON switch for flavin mononucleotide, no ligand
# [4] = ligand present: flavin mononucleotide, designed as: ON switch for flavin mononucleotide
Sequence,apparent Kd [1] [nM],apparent Kd [2] [nM],apparent Kd [3] [nM],apparent Kd [4] [nM]
AGGUGACAUGAGGAUCACCCAUGUAAGGAUAUACGGUUAGUGGAGAGUUGGAGGAGAGGUAGAAGGUACGGAGC,249,194,,
UUUAUUUAGGCAGGAUAUACAUGUAUAUAUAUUUCUUUAUAUCUUAUUACAUGAGGAUCACCCAUGUAGAAGGGCCUUAUUAUA,17.3,23.6,,
AGGCUCACAGGAUAUCUCCACGGUAACAUGAGGAUCACCCAUGUCUCAUUUUCUCGUGCAAGAGAAGGGUGAGCGG,435,455,,
GAUCGAAACACUCCUUACACUACAUGAGGAUCACCCAUGUAGCAGGAUAUCAUUGCUCCUCGCUGUGAGAAGGGCUACGGGCGA,7.3,14,,
UUAUAUUUACAAGGAUAUCAAUUAUUUAUACUUCCUACAUGAGGAUCACCCAUGUUUUUAUAUUUUGAGAAGGUGUAAUGUCGG,,,38.5,33.7
AAAUAGGAAGGAUAUACGGCGGGAUACUGGUUCCACGUGUUACAUGAGGAUCACCCAUGUAGAAGGUCUGGUUA,24.7,55.4,,
GCAUGCAUAGCGAUAUGAUCGAGAGAUCAUGUCGCUAAAUUUAGAAGGACAUGAGGAUCACCCAUGUAGGAUAUGGGAGCAUGG,,,76,12.7
UGAAUCAAUACAGGAUAUGGUGACGCACAUGAGGAUCACCCAUGUCCGCAGCGUGCUAAGCACGCCCAGAAGGGUAUUGAUCUG,,,1010,81
GCGCGAAGGUAGGAUAUCCAGGCAUCUUGCCGCGGAGAAGGACCCACAUGAGGAUCACCCAUGUGGUGAUCCUG,13.5,14.4,,
GUAGCUAUCGGAGGAUAUUCAUACCGGAAACGGACAUGAGGAUCACCCAUGUGGCGAAAGCCGUGGGAGAAGGCCGAUAGCUAC,,,875,43
AAGUAGAUCCGAGGAUAUACAAUCUGGAAUCGGUACAUGAGGAUCACCCAUGUAGAAGGCGGAUCUACAGGUACUAAAGUACCA,7.88,38.8,,
AGUGCCAUGUAGAAGGCAGAUCUGAUUCAGAUCUGAGGAUAUACAUGAGGAUCACCCAUGUAAAUGCACUGCACGAGAGUGCAA,12,43.9,,
GCCAUCGCAUGAGGAUAUGGUCAGCUUUGCUGACCAGAAGGCAUGUCAUAAGACAUGAGGAUCACCCAUGUAGUUAAGAUGGCA,,,778,47.9
UCAUCUUGUCGAGGAUAUAUUAACAUGACAUGAGACACAUGAGGAUCACCCAUGUAUUUUUUUUUAUAGAAGGCGACUAUAUGU,,,32.6,52.9
UGUUGUAUUACAGGAUAUCUAUUAGUUUUAAUUAGAGAAGGGUAUUCACAUGAGGAUCACCCAUGUAUAUACGAGGAAGUUGUG,,,39.1,42.2
AAACUCAGAGGAUAUACAUAACACAGACUCUUCAUGCGUUCACAUGAGGAUCACCCAUGUAGAAGGCUGACAAC,23.2,85.1,,
AAUAUGAGCUGGUAAAUAAAACCGACAUGAGGAUCACCCAUGUAGGAUAUCAGCACGAUAAGUGCUGAGAAGGACAUCCAGCUC,14.4,16.7,,
UUUCAACAUGAGGAUCACCCAUGUGAGGAUAUGAUGCAGCAGUGGUCUACGCUGUGCAUCAGAAGGCACAUGUG,200,21.8,,
GCGAUUUUGUAAGGAUAUACACCAGUUUUAAGUGUAGAAGGUACUUACAUGAGGAUCACCCAUGUAUAAAUGUAUAAUAGUCGC,,,6.92,6.87
AGAUAACACCAGAAGGACAUGAGGAUCACCCAUGUAGGAUAUGGGCAUCACUCGAGAAAGAAACGACCGAAAGGACACGCGGUC,,,155,13
UGUUGUUCCGCAGGAUAUGUAUUAGAUUAUAAUACAGAAGGGCGAUAACAUGAGGAUCACCCAUGUGUGGACAAUAAGGAAGAG,,,602,81.2
GACAAGGGAGGAUAUGCACAAGGGAUAUCUGACAUGCCGUUACAUGAGGAUCACCCAUGUAGAAGGCCCGAAUA,13.7,35.3,,
AAACAACAUGAGGAUCACCCAUGUAAGGAUAUGCGAGUUGGGUCAACGAAGGUUGAAGGCAGAAGGUAUAGGGU,58.5,50.4,,
CGAGUGUAAGGAUAUUCGGCACCAGAGAACGAUCUGGCGUAGAAGAAGGUACAUGAGGAUCACCCAUGUGGUUA,158,41.7,,
UGUCGGAGCAGAGGAUAUUACAUGAGGAUCACCCAUGUAUGAACCAAUAGCUGGAAACAGAAAUGUAAGAAGGCUGCUCCGACA,5.84,21.2,,
UGGAAGAGAAGAGGAUAUCCGUAGAUAACACAUGAGGAUCACCCAUGUAAGAGGGAUAGGUGAUAGGAGAAGGCUUAGAGAGGU,15.2,14.9,,
CUCAUGUGAGGAUAUGCUGCUCGUCACGAAAGUGAUGAGUAGCAGAAGGUACAUGAGGAUCACCCAUGUAAAUA,98.9,18.8,,
UGGUGUGAAUAGGAUAUGAACUCUGCCAGGAUAUCAGAAGGGUUUACAUGAGGAUCACCCAUGUCAUCCACUGC,18.8,18.9,,

Sequence,apparent Kd [1] [nM],apparent Kd [2] [nM],apparent Kd [3] [nM],apparent Kd [4] [nM]
AAUAUGUUGCAGAAGGCUAUGUUGUGGUAGUACCUCAUGACAUGAGGAUCACCCAUGUUUGUGUUGGAGGAUAUGCAAUAUAUU,12.7,40.6,,
UGGUACAUCGGAGGAUAUCAUGUAGAUACAUGAGGAUCACCCAUGUCGUACGAGAGUACGGAGAUUGAGAAGGCCGAUGUACCU,,,30.7,16.4
AAGCAUUGGCUUCUCAUCUACAUGAGGAUCACCCAUGUCGGGAGAAGGAGGCGUUGACAACUAGCCUAGGAUAUCCUAACGUGC,6.74,7.26,,
CUUAUGUGAGGAUAUGGUGUUGGUCACAGGAAAAAGAUUCUCCAGAAGGCACAUGAGGAUCACCCAUGUAGUGA,89.4,71.2,,
AGAUAACACCAGAAGGACAUGAGGAUCACCCAUGUAGGAUAUGGGCAUCACUCGAGAAAGAAACGACCAAAUGGACACGCGGUC,,,80.1,9.46
GACCUGAGUAAUAAUGUAGAAAUACAUGAGGAUCACCCAUGUAAGGAUAUGCAGUGGAAUACACUGCAGAAGGUACAUCUCAGG,16.6,29.6,,
ACACAGAAAGGAUAUGCAGGGAGAUAAAGCUUCUUGUUCCAACAUGAGGAUCACCCAUGUAGAAGGUUCGAAAA,32,99.5,,
AUUGUUAAGUUAGGAUAUAGUAAAAUAAUUUAAUUAGAAGGAGCUCACAUGAGGAUCACCCAUGUAAGAGGAUCACCCAUGUAU,23.5,18.9,,
AUUUUACAUGAGGAUCACCCAUGUUUUGGUGGAUCAGGAUAUAGAUCGGAUGAGUUCUGGCUAGAAGGGAUAUAUA,,,93.6,86.5
CCAUAAAAGAUCCAAAAUUACAACAUGAGGAUCACCCAUGUGCAGGAUAUCGUGAAAGUAAAAUACGAGAAGGGCAAACACUGC,365,442,,
AUACCACGAGGAUAUCGUCUAUAAUACAUGAGGAUCACCCAUGUUAUAUCUGUAAUGUUUCGAGAAGGCGUUUGUU,24.3,17.1,,
AGUAUACAUGAGGAUCACCCAUGUCUGUAACGGACAGGAUAUGCGUUGCAUCACUGUAAUGCAGAAGGGUCCUGUA,,,296,45.2
GCUGCAAAGUAAGGAUAUGCCUAGGAAACCUAGGCAGAAGGUACAUGAGGAUCACCCAUGUUAACUCAAAGAGAAUAAAGCAGC,16.8,28.6,,
UGAUAGGACAGAGGAUAUACGUGCUAGAGAUACUAGCUACAAAUCCUUACAUGAGGAUCACCCAUGUAGAAGGCUGUCCUAUCU,19.3,39.4,,
UGGUGACGUGUAGGAUAUGGAGGUGGGUUUUGGCCAGAAGGACAUGAGGAUCACCCAUGUGGUAGAGGGUUGGCGGUGGCCCGU,17.7,15.2,,
GGAAAACAUGAGGAUCACCCAUGUGAGGAUAUCGAUGUCCAAAAACCCGUGCGGGACUCGAGAAGGCACUUGGA,43.1,57,,
AGUCGGAGCAGAGGAUAUACAUGAGGAUCACCCAUGUAAUAAAGUGAAGCCUGGAAGCAGGCAAUGUAGAAGGCUGCUCCGACA,11.1,81.8,,
ACUGUUUGACUCCUCUUAUACAUGAGGAUCACCCAUGUUAUCGAGGAUAUGCAUUAGAGUGUUUAGCAGAAGGCGAUGUAAUUG,6.72,14.4,,
AUUUUGUGAGGAUAUGUGGCUUCGAUCGUGAGAUCGAGGCUACAGAAGGCACAUGAGGAUCACCCAUGUUCCUA,20.6,206,,
CUAGUACAUGAGGAUCACCCAUGUCAGGAUAUUGGAUAUGCCUUGGAAAACAUGUUUACAAGAAGGGACUAUAG,19.1,19.6,,
UGAGCAGAAGGAUAUGCGUAAUGGCCGUGAGGCCUAGAUCUACAUGAGGAUCACCCAUGUAGAAGGUCUGUUCU,15.3,15.2,,
GCCGAUUAAGUCAGGAUAUACCUAUGGAUACAUAGGUAGAAGGGACAUGAGGAUCACCCAUGUUCCUCACCGGC,14.8,21.8,,
CUGCCUUAUGUAGGAUAUGCAUAGCGUUGCUAUGCAGAAGGACAUGAGGAUCACCCAUGUAUGUAAUCAAUACAUAUCUGGCAG,19.8,122,,
AUGCUUCACACAGGAUAUACAUGAGGAUCACCCAUGUGUCCUACGUAGCUGACACGAGCUACGCGGUAGAAGGGUGUGAAGCAU,18.6,93.7,,
AUGCCUAAUGAGAAGGUGUAUAUAAAUUAUAUACAAGGAUAUCGGUCAAGCAUGAAAACAUGAGGAUCACCCAUGUUAAGGCAU,,,7.57,6.36
GGAGCACAUCAAUACAUGAGGAUCACCCAUGUCGAAUGAUAUGAGGAUAUGCAUCGGAAAACGAUGUAGAAGGCAUAGUGCUCC,,,15.6,6.27
CUUUUGUGAGGAUAUUAGUAGUAAACGAACAAAAUUAUUACUGAGAAGGCACAUGAGGAUCACCCAUGUUCCUC,46,575,,
